Source: paper PMC4129520 (Neuron, 2014)

How the values were obtained:
γ-secretase [1] = conditions: ref Hong et al., 2011; cited from earlier work
γ-secretase [2] = test: GM1-bound Aβ in TBS-Tx extracts of 3 mo J20 tg mice after Compound E; format: in vivo, mouse
Summary of the method: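 3-month J20 transgenic mice were injected with test compound or vehicle, and brains were harvested 2.5 h or 5 h later. Brains were Dounce-homogenized in ice-cold TBS (20 mM Tris-HCl, 150 mM NaCl, pH 7.4) with protease inhibitors and spun 175,000 g for 30 min at 4 °C. The pellet was re-extracted the same way in TBS-1% Triton-X. Both extracts underwent R1282 IP, then WB: 3D6+6E10+266+2G3+21F12 for Aβ, CTβ for GM1. N=4 vehicle mice; mean ± SEM; 2-way ANOVA with Bonferroni post-test.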

## C[C@H](NC(=O)Cc1cc(F)cc(F)c1)C(=O)N[C@H]1N=C(c2ccccc2)c2ccccc2N(C)C1=O [Compound E]
γ-secretase [1]
  t1/2 of decline in brain ISF Aβ: ~ 2 h
γ-secretase [2]; 3 mo J20 tg mice, brains harvested 2.5 h or 5 h after injection, N=3 and 4 mice
  Levels of GM1-bound Aβ in TBS-Tx: decreased
γ-secretase [2]; data not shown
  Effect on total GM1 levels in the brain: no effect
